Only some compounds are listed: those with a hit (about 1.4% of all), similar ones and a draw of the others.
CRFR2-BP ag – CRF-BP/CRF-R2 complex agonism | HEK293 CRF-R2/CRF-BP, calcium dye fluorescence (FLIPR); percent of saturating CRF peptide response | activation, % at 13.2 µM | 0.46% of 350,000 active | AID 588473;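 active means activation of at least 50%, plus an integration ratio under a set limit after plate pattern correction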
Tn7 DDE FP – DD(E)-Tn7 binding inhibition, primary FP screen | FP displacement of FITC-Tn7 peptide from fibrin DD(E); 0% = median of compound wells per plate | inhibition, % at 8.3 µM | 0.13% of 370,000 active;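 active means inhibition above the mean of compounds falling within the control limits plus 3 SD of them, cut at about 14% in these data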
Target sequence (P02675 whole entry, looked up): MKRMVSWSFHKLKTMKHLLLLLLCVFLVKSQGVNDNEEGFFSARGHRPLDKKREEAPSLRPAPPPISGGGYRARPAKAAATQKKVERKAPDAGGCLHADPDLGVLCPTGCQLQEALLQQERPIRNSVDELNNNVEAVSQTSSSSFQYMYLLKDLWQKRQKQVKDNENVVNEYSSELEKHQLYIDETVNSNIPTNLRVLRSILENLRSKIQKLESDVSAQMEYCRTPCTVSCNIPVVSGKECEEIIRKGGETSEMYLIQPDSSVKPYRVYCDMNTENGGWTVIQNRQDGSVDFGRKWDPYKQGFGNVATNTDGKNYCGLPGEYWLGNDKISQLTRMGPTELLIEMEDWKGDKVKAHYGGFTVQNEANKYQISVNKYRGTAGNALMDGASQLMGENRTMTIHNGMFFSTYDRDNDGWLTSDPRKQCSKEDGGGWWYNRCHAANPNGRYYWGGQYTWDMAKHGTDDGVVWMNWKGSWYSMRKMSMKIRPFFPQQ
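system = human fibrin DD(E) protein | quantity = DD(E) 2 µM final | medium = Tris/NaCl/CaCl2 buffer, pH 7.8 | also added = labelled Tn7 tracer, 0.1 µM | compound dosing = single point at 8.3 µM | timing = compound with protein 10 min, then 3 h after probe, room temperature | signal = FP measurement | benchmarks = Aha-Tn7 high control | repeats = one replicate per compound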
Cardiac RTF inh – cardiac RTF calcium desensitization | P19429+P45379 | IANBD-labeled cardiac RTF, Ca2+ fluorescence | inhibition, % at 7.15 µM | 0.12% of 340,000 active;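 active means inhibition above the mean inhibition of all tested compounds plus 3 SD, cut at about 17% in these data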;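 further: assay run at fixed EC70 calcium of 1.6 mM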
CRFR2-BP antag – antagonists of CRF-binding protein/CRF-R2 receptor complex; HEK293 CRF-R2/CRF-BP, CRF-induced calcium fluorescence; AID 588475; inhibition, % at 11.8 µM; 0.59% of 350,000 active;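 active means inhibition of the ligand-induced calcium signal above about 50% at the single tested concentration, limit read from the data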
RTF Ca sens act – increases calcium sensitivity of human cardiac regulated thin filaments; IANBD-labeled TnC RTF fluorescence at EC20 calcium; 0% EC20 calcium, 100% full calcium; activation, % at 7.2 µM; 0.24% of 340,000 active; AID 493008;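 active means activation above the mean over all tested compounds plus 3 SD, cut at about 30% in these data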;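 further: rise in fluorescence read as greater calcium sensitivity of cardiac thin filaments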
DDE Tn6 FP inh – inhibitors of Tn6 peptide binding to human fibrin DD(E) | inhibition, % at 8.3 µM | 0.21% of 370,000 active | Fibrin DD(E) TRITC-Tn6 fluorescence polarization displacement | P02675;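 active means inhibition above a per-campaign cutoff: mean of compounds within control limits plus 3 SD, cut at about 15% in these data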
Large screens that a line does not name were inactive.

COC(=O)CC1SC(=O)NC1=Nc1ccc(OC)cc1 (stereo not given)	CRFR2-BP antag 73.3
COc1ccc(OC)c(/C=C2\SC(=S)N(Cc3cccnc3)C2=O)c1	CRFR2-BP ag 136.5
CC(=O)c1cc(-c2cccc(CO)c2)c(=O)n2c1CCC2	none (no result: CRFR2-BP ag, Cardiac RTF inh, CRFR2-BP antag, RTF Ca sens act)
Cc1ccc2[nH]cc(/C=C/c3cc[n+](C)cc3)c2c1	RTF Ca sens act 230.3
COc1cc(C#Cc2c(-c3ccccc3)n(C)c3ccccc23)cc(OC)c1	CRFR2-BP antag 51.3
COc1cccc(CNC(=O)Nc2cccs2)c1	none
O=C(O)CN1C(=O)C2C3CCC(C3)C2C1=O (stereo not given)	none (no result: Cardiac RTF inh, RTF Ca sens act)
CCCCC1(C)OC(=O)C(=Cc2ccc(N(CC)CC)cc2)C(=O)O1 (stereo not given)	CRFR2-BP ag 59.4
CC(C)NC(=O)/C(C#N)=C/c1ccc(N(C)C)o1	RTF Ca sens act 72.9
COc1cc(C2C(C#N)=C(N)Oc3cc(N(C)C)ccc32)cc2c1OCO2 (stereo not given)	CRFR2-BP ag 157.8
O=C(O)c1cccc(NN=C2c3ccccc3-c3ccccc32)c1	none
Cc1cc(NC(=O)C(C)Sc2nc(-c3cccs3)nc3ccccc23)no1 (stereo not given)	none
CN(C)c1ccc(/C=C2\SC(=S)N(Nc3ncc(C(F)(F)F)cc3Cl)C2=O)cc1	CRFR2-BP ag 158.8, RTF Ca sens act 147.1
COC(=O)C1=C(C)N(C)C(=NCc2ccc(OC)cc2)NC1c1ccc(C(F)(F)F)cc1 (stereo not given)	none (no result: CRFR2-BP ag, Cardiac RTF inh, CRFR2-BP antag, RTF Ca sens act)
COc1ccc(C2(C)NC(=O)N(CC(=O)c3cc(C)n(C4CC4)c3C)C2=O)cc1 (stereo not given)	CRFR2-BP ag 99.6
CCCCCNC(=O)C(C#N)c1nc2ccccc2nc1N1CCCC1 (stereo not given)	none (no result: Tn7 DDE FP, DDE Tn6 FP inh)
Oc1ccc2ccccc2c1C=Nc1ccccc1Br	none
O=C(N/N=C/c1cc(Br)cc(Br)c1O)c1cccc(S(=O)(=O)N2CCOCC2)c1	CRFR2-BP ag 69.3
O=C1/C(=C\c2c(NCCOCCO)nc3ccccn3c2=O)SC(=S)N1Cc1ccco1	CRFR2-BP ag 102.3, RTF Ca sens act 39.9
O=C(O)c1cccc(N/N=C/c2cc(Br)cc(Br)c2O)c1	CRFR2-BP antag 64.0
C#CCN1CC(N2CCN(CCO)CC2)CS1(=O)=O (stereo not given)	none (no result: CRFR2-BP ag, Cardiac RTF inh, CRFR2-BP antag, RTF Ca sens act)
Cc1c(C(=O)N2CC(C(=O)N3CCCCC3)Oc3ccccc32)oc2ccccc12 (stereo not given)	CRFR2-BP antag 75.2
COc1ccccc1OCC(=O)NCC1CCCN(C(=O)c2ccccc2C(C)=O)C1 (stereo not given)	CRFR2-BP antag 68.3
CNC(=O)c1ccccc1Sc1ccccc1C#N	none
COc1cccc(C(=O)/C=C/Nc2ccc(S(=O)(=O)Nc3onc(C)c3C)cc2)c1	none
Cc1ccc(CC2(C)C(=O)Nc3c(Cl)cccc32)cc1 (stereo not given)	none (no result: CRFR2-BP ag, Cardiac RTF inh, CRFR2-BP antag, RTF Ca sens act)
Cc1nn(-c2ccccc2)c(N2CCCC2)c1/C=N/Nc1ccc(S(=O)(=O)Nc2ccccc2)cc1[N+](=O)[O-]	none
O=S(=O)(NN=Cc1ccc(O)cc1O)c1cc(Cl)c(Cl)cc1Cl	none
Cc1noc(NS(=O)(=O)c2ccc(N/C=C\C(=O)c3cccc4ccccc34)cc2)c1C	CRFR2-BP antag 56.1
CC(=O)c1cc(-c2ccccc2-c2ccccc2)c(=O)n2c1CCC2	none (no result: CRFR2-BP ag, Cardiac RTF inh, CRFR2-BP antag, RTF Ca sens act)
O=[N+]([O-])c1ccc(O)c(/C=N\N=C2c3ccccc3-c3ccccc32)c1	CRFR2-BP ag 83.8, CRFR2-BP antag 73.8
COc1ccc(C2=C/C(=C/c3cccnc3)C(=O)O2)cc1OC	CRFR2-BP ag 144.0
COc1cc(OC)cc(C(=O)N(Cc2ccco2)c2c(N)n(Cc3ccccc3)c(=O)[nH]c2=O)c1	RTF Ca sens act 31.3
CCCCCNc1ncnc2c(C)[nH]nc12	none (no result: CRFR2-BP ag, Cardiac RTF inh, CRFR2-BP antag, RTF Ca sens act)
COC(=O)c1sccc1NS(=O)(=O)c1ccccc1	CRFR2-BP antag 118.1
O=C(NCc1c(F)cccc1F)C1CCCN(c2ncccn2)C1 (stereo not given)	none (no result: CRFR2-BP ag, Cardiac RTF inh, CRFR2-BP antag, RTF Ca sens act)
Oc1ccc(C[C@H]2CNC(=S)N2CC2CCCN2C[C@H](Cc2ccc(O)cc2)N2C[C@H](Cc3ccc(O)cc3)N(CC3CCCCC3)C2=S)cc1 (stereo not given in full)	DDE Tn6 FP inh 25.9
Cc1ccc(N(C(=O)Cn2nnc(-c3ccccc3F)n2)C(C(=O)NC2CCCC2)c2ccncc2)cc1 (stereo not given)	CRFR2-BP antag 51
Cc1cc(C)c2c(CC(=O)Nc3nccs3)coc2c1	CRFR2-BP antag 99.4
COc1ccc2cc(C(=O)Nc3ccccc3)sc(=O)c2c1OC	none
COc1ccc(CNC(=O)CN2CCN(c3ccc(F)cc3)CC2)cc1	CRFR2-BP antag 57.6
COc1cc(/C=C2\SC(=S)N(Nc3ncc(C(F)(F)F)cc3Cl)C2=O)ccc1O	CRFR2-BP ag 115.0
Cc1ccc(C(=O)N(Cc2ccco2)c2c(N)n(Cc3ccccc3)c(=O)[nH]c2=O)cc1	none (no result: Cardiac RTF inh, RTF Ca sens act)
CC(C)[C@H](NC(=O)OCc1ccccc1)C(=O)OCC(=O)NC1(C#N)CCCC1	Tn7 DDE FP 14.7
COC(=O)c1sc(NC(=O)c2cc(-c3ccccc3)nc3ccccc23)c(C#N)c1C	CRFR2-BP ag 53.9
CCN=C1S/C(=C\c2ccc(N3CCOCC3)cc2C)C(=O)N1CC	none
CN(Cc1cccs1)c1ncnc2ccc(-c3ccc4c(c3)OCO4)cc12	none (no result: CRFR2-BP ag, Cardiac RTF inh, CRFR2-BP antag, RTF Ca sens act)
O=C(Nc1sc(-c2ccccc2)cc1C(=O)O)c1ccccc1	CRFR2-BP antag 52.4
Cc1cccn2c(=O)c(/C=C3\SC(=S)NC3=O)c(NCCCN3CCOCC3)nc12	none
CCN(CC)c1ccc(/C=C(\C#N)C(=O)NCc2ccco2)cc1	none (no result: CRFR2-BP ag, Cardiac RTF inh, CRFR2-BP antag, RTF Ca sens act)
CNC[C@H]1OCc2cnnn2CCCC(=O)N([C@@H](C)CO)C[C@@H]1C	none (no result: CRFR2-BP ag, Cardiac RTF inh, CRFR2-BP antag, RTF Ca sens act)
O=C(NCc1ccccn1)c1ccc(OC2CCN(Cc3ccccc3O)CC2)cc1	none
Cc1cccc(N(C(=O)c2nsc(Cl)c2Cl)C(C(=O)NC2CCCC2)c2ccc(O)cc2)c1C (stereo not given)	CRFR2-BP antag 91.4
COc1ccc(C2C(C#N)=C(N)Oc3cc(O)ccc32)cc1C (stereo not given)	CRFR2-BP ag 54.8
CCN1/C(=C\C(C)=O)Sc2ccc(OC)cc21	none (no result: Tn7 DDE FP, DDE Tn6 FP inh)
C[C@H]1[C@H](c2ccccc2)OC(O)([C@H](Cc2ccccc2)NC(=O)OC(C)(C)C)CN1C (stereo not given in full)	none (no result: CRFR2-BP ag, Cardiac RTF inh, CRFR2-BP antag, RTF Ca sens act)
C/C(=C\c1ccccc1)CN1CCC(C(=O)N2CCC(C)CC2)CC1	none
